These results are taken from ChEMBL document CHEMBL4613274, “Chimeric Peptidomimetics of SOCS 3 Able to Interact with JAK2 as Anti-inflammatory Compounds” (ACS Med Chem Lett, 2020).

The source made the active and inactive calls. The rule behind the calls is not given here. Square brackets hold non-standard residues; d marks the D form. Peptide text beside a SMILES is read from it. βAla = NCCC(=O)O

Data set [1] is described as follows: Stability of compound in FBS assessed as residual concentration at 80 uM incubated for 2 hrs by RP-HPLC analysis. The class given is physicochemical. As to conditions: cattle, fetal bovine serum (FBS); read-out: Stability. A digest of the protocol:
(§1)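 Pure peptides incubated in fetal bovine serum; decrease of chromatographic peak area followed over time, expressed as area percentage remaining.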

Data set [2] can be described thus: Drug distribution in cytoplasm of mouse VSMC measured after 2 hrs by confocal microscopy. The class given is ADME, subcellular. The conditions noted are these: in vitro. Summed up: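 Primary murine vascular smooth muscle cells exposed to fluorescent (TAMRA-labeled), Tat 48–60-conjugated peptides; uptake and subcellular distribution imaged by confocal microscopy after 2 h.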

In data set [3] the target is Signal transducer and activator of transcription 3 (Mus musculus) (UniProt P42227). In words: Inhibition of IFNgamma and IL6 induced STAT3 activation in mouse VSMC cells assessed as decrease in STAT3 phosphorylation at 5 uM pretreated for 90 mins using TAMRA-conjugated peptide followed by IFNgamma and IL6 stimulation for 1 hr by DAPI staining based immunofluorescence assay relative to control. In kind it is cell-based. Summed up:
(§2)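 Primary mouse VSMCs stimulated with IFNγ+IL-6 with or without TAMRA-labeled peptide 5 μM; immunofluorescence for phospho-STAT3 with DAPI nuclear counterstain, confocal imaging. P-STAT3 fluorescence intensity given as percentage, mean ± SEM, n = 3 independent experiments.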

Data set [4] has the same target. In words: Inhibition of IFNgamma and IL6 induced STAT3 nuclear translocation in mouse VSMC cells at 5 uM pretreated for 90 mins using TAMRA-conjugated peptide followed by IFNgamma and IL6 stimulation for 1 hr by DAPI staining based immunofluorescence assay relative to control. In kind it is cell-based. Summed up:
as §2

For data set [5], the system named is RAW264.7. In words: Antiinflammatory activity against mouse RAW264.7 cells assessed as reduction in IFNgamma and IL6-induced mRNA expression of Cxcl10 at […] pretreated for 90 mind followed by IFNgamma and IL6 stimulation for 1 hr by Trizol reagent based RT-PCR analysis. In kind it is functional, cell-based. Summed up: (§3)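 RAW264.7 murine macrophage-like cells; peptides (conjugated to HIV Tat 48–60 for cell entry) or Ala/Arg negative-control peptide at 12.5 μM, then IFNγ+IL-6 stimulation 1 h. Cxcl10, Ccl5 and Nox2 mRNA quantified by real-time PCR.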

For data set [6], the system named is RAW264.7. In words: Antiinflammatory activity against mouse RAW264.7 cells assessed as reduction in IFNgamma and IL6-induced mRNA expression of Ccl5 at […] pretreated for 90 mind followed by IFNgamma and IL6 stimulation for 1 hr by Trizol reagent based RT-PCR analysis. In kind it is functional, cell-based. A digest of the protocol:
as §3

Data set [7] concerns RAW264.7. In words: Antioxidant activity against mouse RAW264.7 cells assessed as reduction in IFNgamma and IL6-induced mRNA expression of Nox2 at […] pretreated for 90 mind followed by IFNgamma and IL6 stimulation for 1 hr by Trizol reagent based RT-PCR analysis. The class given is functional, cell-based. A digest of the protocol:
as §3

Data set [8] addresses Tyrosine-protein kinase JAK2 (Homo sapiens, UniProt O60674). As to the kind of experiment: Binding affinity to human N-terminal His-tagged JAK2 catalytic domain (826 to 1132 end residues) at 25 degree C by microscale thermophoresis assay. A digest of the protocol: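 JAK2 catalytic domain binding by microscale thermophoresis; labeled target with 1:1 serial dilutions of peptide (14–16 samples) from stocks of ~404–409 μM in labeling buffer pH 7.5. Temperature-induced fluorescence change plotted versus peptide concentration; KD from fitting of binding isotherm.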

Data set [9] can be described thus: Stability of compound in FBS assessed as decrease in chromatographic peak at 80 uM incubated up to 4 hrs by RP-HPLC analysis. The class given is physicochemical. The conditions noted are these: cattle. A digest of the protocol:
as §1

Data set [10] is described as follows: Stability of compound in FBS assessed as drug degradation at 80 uM incubated for 2 hrs by RP-HPLC analysis. In kind it is physicochemical. The conditions noted are these: cattle, fetal bovine serum (FBS); read-out: Drug degradation. Summed up:
as §1

Sequence of Signal transducer and activator of transcription 3 (Mus musculus) (P42227 whole entry): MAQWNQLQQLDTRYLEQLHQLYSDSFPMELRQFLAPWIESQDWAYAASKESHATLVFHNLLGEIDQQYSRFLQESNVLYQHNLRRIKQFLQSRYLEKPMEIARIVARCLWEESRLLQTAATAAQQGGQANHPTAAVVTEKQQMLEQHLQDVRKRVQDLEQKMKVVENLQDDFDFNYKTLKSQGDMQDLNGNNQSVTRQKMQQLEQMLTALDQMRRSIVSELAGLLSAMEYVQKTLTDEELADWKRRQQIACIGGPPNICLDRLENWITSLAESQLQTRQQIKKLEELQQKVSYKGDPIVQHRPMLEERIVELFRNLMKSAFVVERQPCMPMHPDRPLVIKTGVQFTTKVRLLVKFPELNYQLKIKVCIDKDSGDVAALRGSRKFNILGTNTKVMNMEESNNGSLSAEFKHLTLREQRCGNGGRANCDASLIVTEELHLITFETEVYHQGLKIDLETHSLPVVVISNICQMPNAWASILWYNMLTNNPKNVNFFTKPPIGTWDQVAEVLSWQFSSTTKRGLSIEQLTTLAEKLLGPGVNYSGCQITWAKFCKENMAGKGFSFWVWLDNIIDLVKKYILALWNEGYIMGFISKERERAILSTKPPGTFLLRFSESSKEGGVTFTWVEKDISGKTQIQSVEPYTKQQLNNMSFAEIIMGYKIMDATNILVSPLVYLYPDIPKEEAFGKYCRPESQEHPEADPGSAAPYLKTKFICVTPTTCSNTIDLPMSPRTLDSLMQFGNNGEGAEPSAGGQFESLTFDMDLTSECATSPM
Sequence of Tyrosine-protein kinase JAK2 (O60674 whole entry, the tested form may be a part): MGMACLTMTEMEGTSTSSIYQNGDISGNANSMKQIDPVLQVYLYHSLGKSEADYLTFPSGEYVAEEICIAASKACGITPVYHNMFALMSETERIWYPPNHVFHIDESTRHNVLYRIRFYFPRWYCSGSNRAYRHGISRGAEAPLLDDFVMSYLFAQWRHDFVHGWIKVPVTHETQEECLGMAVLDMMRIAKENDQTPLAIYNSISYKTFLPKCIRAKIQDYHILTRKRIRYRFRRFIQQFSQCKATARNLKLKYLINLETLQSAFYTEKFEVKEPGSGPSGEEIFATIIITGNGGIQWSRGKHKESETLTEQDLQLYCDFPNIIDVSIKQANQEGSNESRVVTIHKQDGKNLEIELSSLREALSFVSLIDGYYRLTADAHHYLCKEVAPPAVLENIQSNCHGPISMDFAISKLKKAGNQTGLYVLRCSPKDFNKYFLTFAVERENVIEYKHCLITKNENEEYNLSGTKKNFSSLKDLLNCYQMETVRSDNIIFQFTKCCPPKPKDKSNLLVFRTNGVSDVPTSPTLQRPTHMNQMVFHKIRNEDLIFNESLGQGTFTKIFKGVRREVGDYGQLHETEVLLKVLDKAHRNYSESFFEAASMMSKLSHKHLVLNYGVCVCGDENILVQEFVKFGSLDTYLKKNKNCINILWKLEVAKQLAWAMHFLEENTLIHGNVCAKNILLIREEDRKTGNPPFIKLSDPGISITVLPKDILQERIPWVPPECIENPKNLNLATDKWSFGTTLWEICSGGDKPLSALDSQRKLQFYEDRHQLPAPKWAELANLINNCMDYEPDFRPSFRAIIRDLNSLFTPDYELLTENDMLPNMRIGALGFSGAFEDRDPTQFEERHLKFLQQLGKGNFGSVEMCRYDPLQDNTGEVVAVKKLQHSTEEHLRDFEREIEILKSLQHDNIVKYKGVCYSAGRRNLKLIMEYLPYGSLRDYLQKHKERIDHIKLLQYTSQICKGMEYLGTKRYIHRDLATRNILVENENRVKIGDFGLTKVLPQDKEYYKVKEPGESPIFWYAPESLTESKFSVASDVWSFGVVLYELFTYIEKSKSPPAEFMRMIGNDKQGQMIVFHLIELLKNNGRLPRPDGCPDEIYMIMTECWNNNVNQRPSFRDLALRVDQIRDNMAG

As a reminder, the inhibition is the relative decrease from the control value, in per cent. In the case of `CC(=O)N[C@@H](CC(C)C)C(=O)N[C@@H](CCCCN)C(=O)N[C@H](C(=O)N[C@@H](Cc1ccccc1)C(=O)N[C@@H](CO)C(=O)N[C@@H](CO)C(=O)N[C@@H](CCCCN)C(=O)N[C@@H](CO)C(=O)N[C@@H](CCC(=O)O)C(=O)N[C@@H](Cc1ccc(O)cc1)C(=O)N[C@@H](CCC(N)=O)C(=O)N[C@@H](CC(C)C)C(=O)N[C@H](C(=O)N[C@H](C(=O)N[C@@H](CC(N)=O)C(=O)N[C@@H](C)C(=O)N[C@H](C(=O)N[C@@H](CCCNC(=N)N)C(=O)N[C@@H](CCCCN)C(=O)N[C@@H](CC(C)C)C(=O)N[C@@H](CCC(N)=O)C(=O)N[C@@H](CCC(=O)O)C(=O)N[C@@H](CO)C(=O)NCC(N)=O)C(C)C)C(C)C)C(C)C)[C@@H](C)O`, in data set [1], the remaining at 2 h, 80 µM came to 40%. Also, in [2], the Drug uptake result was “Active”. Further, in data set [3], the inhibition turned out to be 65%. Also, in data set [4], the inhibition entry was “Active”. Further, the result with RAW264.7 [5], in the data set with RAW264.7 [6] and in the data set on RAW264.7 [7] was Active.
What is called Kd is the constant that tells how readily two partners part at equilibrium. Lower therefore signals higher affinity. `CC(=O)N[C@@H](CCCCN)C(=O)NCCC(=O)N[C@@H](Cc1ccccc1)C(=O)N[C@@H](CO)C(=O)N[C@@H](CO)C(=O)N[C@@H](CCCCN)C(=O)N[C@@H](CO)C(=O)N[C@@H](CCC(=O)O)C(=O)N[C@@H](Cc1ccc(O)cc1)C(=O)N[C@@H](CCC(N)=O)C(=O)N[C@@H](CC(C)C)C(=O)NCCC(=O)NCCC(=O)N[C@@H](Cc1ccccc1)C(=O)N[C@@H](Cc1ccc(O)cc1)C(=O)N[C@@H](Cc1c[nH]c2ccccc12)C(=O)N[C@@H](CO)C(=O)N[C@@H](C)C(=O)N[C@H](C(=O)N[C@H](C(N)=O)[C@@H](C)O)C(C)C` (Ac-K[βAla]FSSKSEYQL[βAla][βAla]FYWSAVT-NH2): in data set [8], the Activity result is “Dose-dependent effect”. The same compound returned a Kd in [8] of 11 µM. In [9], the Stability entry is on record as “Stable”. For the same compound, the remaining at 2 h, 80 µM in data set [1] worked out at 70%. Besides, the Drug uptake result in data set [2] is on record as “Active”. In addition, the inhibition in [3] came to 65%. Moreover, the inhibition result in data set [4] was “Active”. The result with RAW264.7 [5], with RAW264.7 [6] and in the data set with RAW264.7 [7] was Active.
Ac-AAARAAARAAARAAARAAARAAAA-NH2: the inhibition entry in data set [4] was “inactive”. The outcome with RAW264.7 [5], in the data set with RAW264.7 [6] and in the data set on RAW264.7 [7] was inactive.
For the compound Ac-FSSKSEYQLVVNAVRKLQESGFYWSAVT-NH2, the Activity entry in [8] is “Dose-dependent effect”. Moreover, the Stability result in data set [9] is on record as “Stable”. In addition, the metabolised at 2 h, 80 µM in [10] is 100%.
In the case of Ac-VVNAVRKLQESGFYWSAVT-NH2, in data set [8], the Activity entry is “Dose-dependent effect”. For the same compound, the Stability entry in data set [9] is “Stable”.
